Source: ChEMBL document CHEMBL1127471, “Tricyclic analogues of acyclovir and ganciclovir. Influence of substituents in the heterocyclic moiety on the antiviral activity” (1994)
≈ marks a conversion by molar mass, not a printed value.

Tests used:
Format in all cases: functional
Human alphaherpesvirus 1 [1] = assay: The minimum inhibitory concentration was measured on E6SM cells against Herpes simplex virus type 1 (F strain)
Method in brief: (§1)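 Antiviral endpoint was the concentration reducing virus-induced cytopathicity by 50% in […] cell cultures. Values are means of two to six independent determinations.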

Human betaherpesvirus 5 = assay: The minimum inhibitory concentration was measured on HEL cells against Cytomegalovirus virus (AD-169 strain)
Method in brief: (§2)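 Antiviral endpoint was the concentration reducing virus plaque formation by 50% in HEL cell cultures. Values are means of two to six independent determinations.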

Human alphaherpesvirus 1 [2] = assay: The minimum inhibitory concentration was measured on E6SM cells against TK-Herpes simplex virus type 1 (B2006 strain); method in brief: as §1
[3] = The minimum inhibitory concentration was measured against Herpes simplex virus type 1 (KOS strain) on E6SM cells; details: Human alphaherpesvirus 1; method in brief: as §1
HEL [4] = assay: The […] was measured on HEL cells in cell growth; details: Homo sapiens
Human alphaherpesvirus 3 [5] = assay: The minimum inhibitory concentration was measured on HEL cells against TK-Varicella zoster virus (YS-R strain); details: Human alphaherpesvirus 3, ys-r; method in brief: as §2
Human alphaherpesvirus 3 [6] = assay: The minimum inhibitory concentration was measured on HEL cells against TK-Varicella zoster virus (07/1 strain); method in brief: as §2
Cytomegalovirus = assay: The minimum inhibitory concentration was measured on HEL cells against Cytomegalovirus virus (Davis strain); details: Human betaherpesvirus 5; method in brief: as §2
Vaccinia virus = assay: The minimum inhibitory concentration was measured on E6SM cells against Vaccinia virus; details: Orthopoxvirus vaccinia; method in brief: as §1
Human alphaherpesvirus 3 [7] = assay: The minimum inhibitory concentration was measured on HEL cells against Varicella zoster virus (OKA strain); details: Human alphaherpesvirus 3, oka; method in brief: as §2
Human alphaherpesvirus 3 [8] = assay: The minimum inhibitory concentration was measured on HEL cells against Varicella zoster virus (YS strain); method in brief: as §2
[9] = The minimum inhibitory concentration was measured on E6SM cells against Herpes simplex virus type 1 (McIntyre strain); details: Human alphaherpesvirus 1; method in brief: as §1
E6SM = assay: The minimum inhibitory concentration was measured on E6SM cells for morphological alteration; details: Homo sapiens
Method in brief: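 In uninfected E6SM cells, the value is the concentration giving a microscopically detectable change in normal cell morphology. Values are means of two to six independent determinations.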

Human alphaherpesvirus 1 [10] = assay: The minimum inhibitory concentration was measured on E6SM cells against TK+/TK-Herpes simplex virus type 1 (VMW1837 strain); method in brief: as §1
HEL [11] = assay: The minimum inhibitory concentration was measured on HEL cells against Cytomegalovirus virus (Davis strain); (<100>40); details: Homo sapiens; method in brief: as §2
HEL [12] = assay: The minimum inhibitory concentration was measured on HEL cells against Cytomegalovirus virus (AD-169 strain); (<100>40); details: Homo sapiens; method in brief: as §2
HEL [13] = assay: The minimum inhibitory concentration was measured on HEL cells against Cytomegalovirus virus (AD-169 strain); (<400>100); details: Homo sapiens; method in brief: as §2
HEL [14] = assay: The minimum inhibitory concentration was measured on E6SM cells against Vesicular stomatitis virus; details: Homo sapiens; method in brief: as §1
HEL [15] = assay: The minimum inhibitory concentration was measured on HEL cells against Cytomegalovirus virus (Davis strain); (<400>100); details: Homo sapiens; method in brief: as §2
HEL [16] = assay: The minimum inhibitory concentration was measured on HEL cells against TK-Varicella zoster virus (YS-R strain); (<400>100); details: Homo sapiens; method in brief: as §2

Row | Structure (SMILES) | MIC (Human alphaherpesvirus 1 [1]) [µg/mL] | MIC (Human betaherpesvirus 5) [µg/mL] | MIC (Human alphaherpesvirus 1 [2]) [µg/mL] | MIC [3] [µg/mL] | MIC (HEL [4]) [µg/mL] | MIC (Human alphaherpesvirus 3 [5]) [µg/mL] | MIC (Human alphaherpesvirus 3 [6]) [µg/mL] | MIC (Cytomegalovirus) [µg/mL] | MIC (Vaccinia virus) [µg/mL] | MIC (Human alphaherpesvirus 3 [7]) [µg/mL] | MIC (Human alphaherpesvirus 3 [8]) [µg/mL] | MIC [9] [µg/mL] | MIC (E6SM) [µg/mL] | MIC (Human alphaherpesvirus 1 [10]) [µg/mL] | MIC (HEL [11]) [µg/mL] | MIC (HEL [12]) [µg/mL] | MIC (HEL [13]) [µg/mL] | MIC (HEL [14]) [µg/mL] | MIC (HEL [15]) [µg/mL] | MIC (HEL [16]) [µg/mL]
1 | Cc1cnc2nc3c(c(O)n12)NCN3COCCO | 0.1 (≈ 0.377 µM) | > 50 | > 50 | 2.1 (≈ 7.92 µM) | > 200 | > 50 | > 50 | > 50 | > 150 | > 50 | > 50 | 0.5 (≈ 1.88 µM) | > 100 | > 120 | – | – | – | – | – | –
2 | OCCOCN1CNc2c1nc1nc(-c3ccc(Br)cc3)cn1c2O | 2 (≈ 4.92 µM) | – | – | 0.6 (≈ 1.48 µM) | > 200 | 230 (≈ 566 µM) | 125 (≈ 308 µM) | – | > 70 | 1 (≈ 2.46 µM) | 4 (≈ 9.85 µM) | 0.2 (≈ 0.492 µM) | ≥ 70 | > 70 | > 40 | > 40 | – | – | – | –
3 | CC(C)(C)c1cn2c(O)c3c(nc2n1)N(COCCO)CN3 | 4 (≈ 13 µM) | – | – | 4.5 (≈ 14.6 µM) | 167 (≈ 543 µM) | 127 (≈ 413 µM) | 40 (≈ 130 µM) | – | > 250 | 1 (≈ 3.25 µM) | 2.2 (≈ 7.16 µM) | 2 (≈ 6.51 µM) | > 250 | > 125 | – | – | > 100 | > 125 | > 100 | –
4 | Cc1cn2c(O)c3c(nc2n1)N(COC(CO)CO)CN3 | 0.005 (≈ 0.0169 µM) | > 50 | 31 (≈ 105 µM) | 0.015 (≈ 0.0508 µM) | > 200 | 15 (≈ 50.8 µM) | 15 (≈ 50.8 µM) | > 50 | > 175 | 1 (≈ 3.39 µM) | 12 (≈ 40.6 µM) | 0.02 (≈ 0.0677 µM) | > 175 | 1.6 (≈ 5.42 µM) | – | – | – | – | – | –
5 | CC(C)(C)c1cn2c(O)c3c(nc2n1)N(COC(CO)CO)CN3 | 0.1 (≈ 0.296 µM) | > 50 | > 70 | 0.035 (≈ 0.104 µM) | > 200 | 50 (≈ 148 µM) | 50 (≈ 148 µM) | > 50 | > 135 | 5 (≈ 14.8 µM) | > 20 | 0.1 (≈ 0.296 µM) | > 175 | 0.7 (≈ 2.07 µM) | – | – | – | – | – | –
6 | Cc1cn2c(O)c3c(nc2n1)N(COCCO)C(Br)N3 (centres undefined) | 150 (≈ 436 µM) | – | – | 95 (≈ 276 µM) | > 200 | 185 (≈ 538 µM) | 180 (≈ 523 µM) | – | > 250 | 215 (≈ 625 µM) | 220 (≈ 639 µM) | 150 (≈ 436 µM) | > 250 | > 125 | – | – | > 100 | – | > 100 | –
7 | OCCOCN1CNc2c1nc1nc(-c3ccccc3)cn1c2O | 0.7 (≈ 2.14 µM) | – | – | 0.4 (≈ 1.22 µM) | 45 (≈ 137 µM) | 67 (≈ 205 µM) | 67 (≈ 205 µM) | 166 (≈ 507 µM) | > 100 | 1.3 (≈ 3.97 µM) | 1.4 (≈ 4.28 µM) | 0.2 (≈ 0.611 µM) | > 100 | > 70 | – | – | > 100 | – | – | –
8 | OCC(CO)OCN1CNc2c1nc1nc(-c3ccccc3)cn1c2O | 0.005 (≈ 0.014 µM) | 20 (≈ 56 µM) | > 30 | 0.02 (≈ 0.056 µM) | > 200 | 1 (≈ 2.8 µM) | 3 (≈ 8.39 µM) | 7 (≈ 19.6 µM) | > 90 | 0.4 (≈ 1.12 µM) | 3 (≈ 8.39 µM) | 0.005 (≈ 0.014 µM) | > 175 | 0.5 (≈ 1.4 µM) | – | – | – | – | – | –
9 | OCC(CO)OCN1CNc2c1nc1nc(-c3ccc(-c4ccccc4)cc3)cn1c2O | 0.01 (≈ 0.0231 µM) | > 50 | > 60 | 0.02 (≈ 0.0461 µM) | > 200 | 20 (≈ 46.1 µM) | 25 (≈ 57.7 µM) | > 50 | > 70 | 10 (≈ 23.1 µM) | > 50 | 0.001 (≈ 0.00231 µM) | > 85 | 2.7 (≈ 6.23 µM) | – | – | – | – | – | –
10 | OCCOCN1CNc2c1nc1nc(-c3ccc(-c4ccccc4)cc3)cn1c2O | 2 (≈ 4.96 µM) | – | – | 1.3 (≈ 3.22 µM) | > 200 | – | 100 (≈ 248 µM) | – | > 70 | 65 (≈ 161 µM) | 40 (≈ 99.1 µM) | 0.7 (≈ 1.74 µM) | ≥ 70 | > 55 | – | – | > 100 | – | > 100 | > 100
11 | Cc1cn2c(O)c3c(nc2n1)N(COCCO)CN3 | 0.58 (≈ 2.19 µM) | > 50 | 127 (≈ 479 µM) | 0.8 (≈ 3.02 µM) | > 200 | 70 (≈ 264 µM) | > 50 | > 50 | > 190 | 4.6 (≈ 17.3 µM) | 9.4 (≈ 35.4 µM) | 1 (≈ 3.77 µM) | > 190 | 40 (≈ 151 µM) | – | – | – | – | – | –
12 | Nc1nc2c(ncn2COCCO)c(=O)[nH]1 [ACYCLOVIR] | 0.004 (≈ 0.0178 µM) | 13.2 (≈ 58.6 µM) | 70 (≈ 311 µM) | 0.02 (≈ 0.0888 µM) | > 200 | 4.7 (≈ 20.9 µM) | 13.7 (≈ 60.8 µM) | – | > 180 | 0.18 (≈ 0.799 µM) | 0.38 (≈ 1.69 µM) | 0.07 (≈ 0.311 µM) | 350 (≈ 1550 µM) | 5 (≈ 22.2 µM) | – | – | – | – | – | –
13 | O=c1[nH]c(=O)n([C@H]2C[C@H](O)[C@@H](CO)O2)cc1/C=C/Br [BRIVUDINE] | 0.005 (≈ 0.015 µM) | > 20 | 15 (≈ 45 µM) | 0.003 (≈ 0.00901 µM) | 60 (≈ 180 µM) | 20 (≈ 60 µM) | 17.5 (≈ 52.5 µM) | > 20 | 0.22 (≈ 0.66 µM) | 0.005 (≈ 0.015 µM) | 0.003 (≈ 0.00901 µM) | 0.006 (≈ 0.018 µM) | > 350 | 52 (≈ 156 µM) | – | – | – | – | – | –
14 | Nc1nc2c(ncn2COC(CO)CO)c(=O)[nH]1 [GANCICLOVIR] | 0.004 (≈ 0.0157 µM) | 1.5 (≈ 5.88 µM) | 4.5 (≈ 17.6 µM) | 0.003 (≈ 0.0118 µM) | > 200 | 1.4 (≈ 5.49 µM) | 1.5 (≈ 5.88 µM) | 0.9 (≈ 3.53 µM) | > 80 | 0.5 (≈ 1.96 µM) | 1.4 (≈ 5.49 µM) | 0.004 (≈ 0.0157 µM) | > 270 | 0.08 (≈ 0.313 µM) | – | – | – | – | – | –
15 | O=c1[nH]c(=O)n([C@H]2C[C@H](O)[C@@H](CO)O2)cc1I [IDOXURIDINE] | 7 (≈ 19.8 µM) | – | – | 20 (≈ 56.5 µM) | – | – | – | – | > 20 | – | – | 4 (≈ 11.3 µM) | ≥ 400 | 20 (≈ 56.5 µM) | – | – | – | – | – | –
16 | NC(=O)c1ncn([C@@H]2O[C@H](CO)[C@@H](O)[C@H]2O)n1 [RIBAVIRIN] | 23 (≈ 94.2 µM) | – | 53 (≈ 217 µM) | 46 (≈ 188 µM) | – | – | – | – | 28 (≈ 115 µM) | – | – | 16 (≈ 65.5 µM) | 400 (≈ 1640 µM) | 115 (≈ 471 µM) | – | – | – | – | – | –
